High-throughput results: PubChem BioAssay, Johns Hopkins Ion Channel Center
Compounds with a hit are over-represented: about 3.7% of the library has one in this group of screens.
KCNQ1 block: inhibitors of human KCNQ1 channel, primary screen, cell-based, thallium flux, high-throughput | CHO-K1 KCNQ1, FluxOR thallium flux fluorescence; stronger effect = higher value | B-score at 10 µM | Potassium voltage-gated channel subfamily KQT member 1 (Homo sapiens), P51787 | 1.3% of 310,000 active;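 active means compounds whose thallium flux B-score, printed positive for inhibition, exceeds three library SD while starting fluorescence stays within three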;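 further: channel opened by potassium depolarization with thallium stimulus after 20 min compound exposure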
Target sequence (P51787 whole entry, looked up): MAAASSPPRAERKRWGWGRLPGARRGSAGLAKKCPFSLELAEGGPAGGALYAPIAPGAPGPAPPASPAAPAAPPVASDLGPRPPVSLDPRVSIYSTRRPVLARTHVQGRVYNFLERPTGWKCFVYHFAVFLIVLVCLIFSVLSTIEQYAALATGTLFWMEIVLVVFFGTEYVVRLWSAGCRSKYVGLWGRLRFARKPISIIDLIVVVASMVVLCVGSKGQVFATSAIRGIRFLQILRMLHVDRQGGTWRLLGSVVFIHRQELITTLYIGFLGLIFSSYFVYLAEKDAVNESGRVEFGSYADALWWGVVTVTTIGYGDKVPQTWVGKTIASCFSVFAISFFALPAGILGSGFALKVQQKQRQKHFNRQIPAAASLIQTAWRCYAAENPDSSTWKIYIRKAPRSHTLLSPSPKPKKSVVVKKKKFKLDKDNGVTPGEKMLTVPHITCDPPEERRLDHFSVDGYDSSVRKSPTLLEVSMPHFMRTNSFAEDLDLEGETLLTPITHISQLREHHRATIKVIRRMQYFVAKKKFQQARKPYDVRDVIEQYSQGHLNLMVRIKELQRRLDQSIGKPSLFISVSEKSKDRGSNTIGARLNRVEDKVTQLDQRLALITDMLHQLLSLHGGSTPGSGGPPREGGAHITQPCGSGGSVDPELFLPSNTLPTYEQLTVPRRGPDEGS
KCNQ1 pot: potentiators or activators of KCNQ1 channel, primary screen, cell-based, thallium flux, high-throughput; Potassium voltage-gated channel subfamily KQT member 1 (Homo sapiens), P51787; CHO-K1 KCNQ1, thallium flux FluxOR fluorescence; stronger effect = higher value; B-score at 10 µM; 0.35% of 310,000 active;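 active means fluorescence ratio B-score, a plate-corrected score, at least three library SD, with initial intensity B-score within 5 SD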
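Material: CHO-K1 cells stably expressing KCNQ1. Medium: assay buffer for compound exposure, DMSO matched across wells. Reagent: K+/Tl+ depolarizing stimulus. Compound dosing: single-concentration screen. Times: 37 °C overnight plating, 90-min dark dye load, 20-min compound pretreatment. Technique: FluxOR Tl+ flux fluorescence.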
KCNK3 block: human KCNK3 channel inhibitors, primary screen, CHO cells, FluxOR thallium flux, B-score. AID 602410, 2012. FluxOR fluorescence; stronger effect = lower value. B-score at 10 µM. 0.84% of 340,000 active;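 active means B-score under library mean minus 4 SD, starting fluorescence ratio at most library mean plus 5 SD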;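 further: more negative B-score means stronger inhibition of thallium flux through KCNK3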
Kir21 block: inhibitors of mouse Kir2.1 inward-rectifier potassium channel; Inward rectifier potassium channel 2 (Mus musculus), P35561; HEK293-Kir2.1, FluxOR thallium flux fluorescence; stronger effect = lower value; B-score at 10 µM; 0.85% of 310,000 active; AID 1672, 2009;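 active means fluorescence ratio B-score at or below minus 3 SD of library scores, with starting-brightness B-score within 2 SD, cut at about -4.2 in these data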;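 further: channel flux triggered by added potassium and thallium sulfate stimulus; B-score of peak minus minimum fluorescence over baseline after thallium stimulus; more negative B-score means stronger Kir2.1 block with less thallium influx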
KCNK9 block: KCNK9 potassium channel inhibitors, primary screen, HEK293 cells, thallium flux | FluxOR thallium flux fluorescence; stronger effect = lower value | B-score at 10 µM | 1.2% of 310,000 active | AID 488922, 2010;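 active means ratio B-score over 3 SD below the library mean, with starting fluorescence within 5 SD of its mean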;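 further: negative B-score means less thallium flux so channel inhibition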
hERG protect: hERG rescue from dofetilide block, primary screen, cell-based, CHO-hERG, FluxOR thallium flux, dofetilide IC70 | dofetilide IC70 present | activation (rescue from dofetilide block), less the hit threshold, % at 10 µM | 0.51% of 310,000 active;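 active means activation above the mean of controls blocked by dofetilide plus 5 SD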;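 further: thallium influx through hERG after potassium depolarization seen as dye fluorescence rise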
KCNK9 inh conf: KCNK9 potassium channel inhibitors, confirmation, HEK293 cells, thallium flux, duplicate; 43% of 4,900 active; inhibition, % at 10 µM; FluxOR thallium flux fluorescence; shares compounds with KCNK9 block;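 active means thallium signal inhibited by more than 5 SD of the compound-free buffer control wells, on both duplicate plates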
Kir21 sel: mouse Kir2.1 channel inhibition, confirmation, selectivity assay for KCNK9 modulator project, cell-based, HEK293, thallium flux. shares compounds with KCNK9 block. Kir2.1 cells, FluxOR thallium flux fluorescence. inhibition, % at 10 µM. 4% of 4,900 active. AID 492993, 2010;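 active means thallium signal drop more than 5 SD beyond the mean of the no-compound control wells, seen in both duplicate plates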;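 further: signal is fluorescence rise after thallium addition divided by baseline fluorescence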
KCNK9 uninduced: thallium flux in non-induced HEK293 cells, confirmation, counter-screen for KCNK9 inhibitor project, cell-based, second counter screen, non-induced KCNK9-HEK293; shares compounds with KCNK9 block; FluxOR thallium flux; inhibition, % at 10 µM; 40% of 4,900 active; AID 492997, 2010;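 active means thallium signal drop beyond 5 SD of the untreated control mean, on both duplicate plates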
Numbers stand for hits; n = inactive; x = no result given.

SMILES | KCNQ1 block | KCNQ1 pot | KCNK3 block | Kir21 block | KCNK9 block | hERG protect | KCNK9 inh conf | Kir21 sel | KCNK9 uninduced
Cc1ccc(C)c(NS(=O)(=O)c2cc(C(=O)Nc3ccccc3-c3ccccc3)ccc2C)c1 | n | n | -9.9 | n | -12 | n | 42% | n | 42%
O=C(N/N=C/c1ccc(O)c(O)c1)NC12CC3CC(CC(C3)C1)C2 | n | n | n | n | n | n | x | x | x
Cc1cc(O)c(/C=N/OCc2ccc(Cl)cc2Cl)c(=O)o1 | n | n | n | n | n | n | x | x | x
CCC1(O)CCCC2C3CCC4CC(=O)CCC4(C)C3C(=O)CC21C (stereo not drawn) | x | x | n | x | x | x | x | x | x
C=CCc1ccc(OCCCOc2ccc(C)c(C)c2)c(OC)c1 | n | n | n | n | n | n | n | n | n
Cc1ccc(N=Cc2cc(Cc3ccccc3Cl)cc([N+](=O)[O-])c2O)c(O)c1 | n | n | n | n | -8.8 | n | n | n | 65%
C=C1CCC2C(C)(C)[C@H](O)CC[C@@]2(C)[C@@H]1COc1cc(=O)oc2ccccc12 (stereo partly drawn) | n | n | n | n | -13 | n | 60% | n | 26%
CCOC(=O)c1sc(=NC(=O)c2cccs2)n(C)c1C | n | n | n | n | n | n | x | x | x
COc1ccc(F)cc1C(=O)C1CCCN(Cc2c[nH]c3ccccc23)C1 (stereo not drawn) | n | n | n | n | n | n | x | x | x
O=C1C(NS(=O)(=O)c2cccs2)=C(N2CCN(Cc3ccccc3)CC2)C(=O)c2ccccc21 | n | n | n | n | n | n | n | n | n
COc1cc(NC(=O)C(=O)NNC(=O)C2CCCCC2)c(OC)cc1Cl | n | n | n | n | n | n | x | x | x
O=C(/C=C/c1ccc([N+](=O)[O-])cc1)c1ccccc(=O)c1O | x | x | n | x | x | x | x | x | x
CC1CCCN(C(=O)Cc2cn(Cc3cccc(Cl)c3)c3ccccc23)C1 (stereo not drawn) | n | n | n | n | -14 | n | 72% | 46% | 37%
COc1cc(C)ccc1OCCCCOc1ccccc1C(C)=O | n | n | n | n | n | n | n | n | n
CC(=O)c1ccccc1NC(=O)C1CCCN(C(=O)c2ccc(Cl)cc2)C1 (stereo not drawn) | x | x | n | x | x | x | x | x | x
C(=NN=C1c2ccccc2-c2ccccc21)c1ccc2c(c1)OCO2 | x | x | n | x | x | x | x | x | x
Cc1ccoc1C(=O)N1CCCCC1C(=O)O (stereo not drawn) | n | n | n | n | n | n | x | x | x
NC(=O)C1CC12c1ccccc1-c1ccccc12 (stereo not drawn) | n | n | n | n | n | n | x | x | x
CCCCN(CCCC)c1ccc(C(=O)c2ccccc2C(=O)O)c(O)c1 | n | 18 | n | n | n | n | n | n | n
CCN(CC(=O)NC(=O)NCc1ccccc1)Cc1ccccc1 | n | n | n | n | n | n | n | n | 26%
COc1ccccc1/C=C(/CC(=O)NCc1ccccc1)c1nc2ccccc2s1 | n | n | n | n | -9.7 | n | 70% | n | n
CCOc1ccc(Cc2c(Cl)nc(SC)nc2OC)cc1 | n | n | n | n | n | n | n | n | 26%
Cc1nc2c3cc(F)ccc3n(Cc3ccccc3)c2s1 | n | n | n | n | n | n | x | x | x
OC(COCCOc1ccc(Br)cc1)CN1CCCCC1 (stereo not drawn) | n | n | n | n | n | n | x | x | x
O=[N+]([O-])c1cccc(SSc2cccc([N+](=O)[O-])c2)c1 | x | x | n | x | x | x | x | x | x
SMILES | KCNQ1 block | KCNQ1 pot | KCNK3 block | Kir21 block | KCNK9 block | hERG protect | KCNK9 inh conf | Kir21 sel | KCNK9 uninduced
CCN1C(=O)[C@H]2[C@H]3[C@H](O)[C@H](O)C/C(=N\OC[C@@H](C)[C@H](OCc4ccccc4)C(C)C)[C@@H]3CC[C@H]2C1=O | n | n | x | n | n | n | x | x | x
COc1ccc(NC(=O)CSc2nc3ccccc3nc2N2CCCC2)cc1 | n | n | n | n | n | n | n | n | n
COc1ccccc1/C=C(/CC(=O)NCc1ccc(F)cc1)c1nc2ccccc2s1 | n | n | n | n | -16 | n | 66% | n | 36%
COc1cccc(C2=NN(C(=O)c3ccco3)C(O)(C(F)(F)F)C2)c1 (stereo not drawn) | n | n | n | n | n | n | x | x | x
O=C(Cc1cn(Cc2cccc(Cl)c2)c2ccccc12)N1CCCCCC1 | n | n | n | n | -11 | n | 54% | 36% | 38%
Cc1ccc(C(=O)Nc2ccccc2C(=O)O)cc1S(=O)(=O)Nc1ccc(Br)cc1 | 6 | n | n | n | n | n | n | n | n
O=C1CN(C(=O)COC(=O)COc2ccccc2)c2ccccc2N1 | x | x | n | x | x | x | x | x | x
Cc1ccc(C)n1-n1cnc2sc3c(c2c1=O)CCC3 | n | n | n | n | n | n | x | x | x
CCOC(=O)CN1C(=O)N[C@@H](c2ccccc2)C(C(=O)OC)=C1C | x | x | n | x | x | x | x | x | x
CCN(CC)S(=O)(=O)c1cc(NC(=O)C(C)N(C)CC(=O)Nc2c(C)cccc2C)ccc1C (stereo not drawn) | n | n | n | n | -10 | n | 52% | n | 36%
CCOCCCNc1nc2c(C)cccn2c(=O)c1/C=C1\SC(=S)N(CC(C)C)C1=O | n | n | n | n | n | n | x | x | x
CNS(=O)(=O)c1cccc(C(=O)OCc2cc(Cl)cc3c2OCOC3)c1 | n | n | n | n | -13 | n | 48% | n | n
Fc1ccccc1COc1ccc(-c2nnn(Cc3ccccc3F)n2)cc1 | n | n | n | n | n | n | n | n | n
CN(c1ccc([N+](=O)[O-])cc1C(=O)Nc1ccccc1)C1CCCCC1 | n | n | n | n | -12.5 | n | 30.0% | n | 42.0%
Cc1ccc(C(=O)Nc2ccc(N3CCOCC3)nc2)cc1 | n | n | n | n | n | n | x | x | x
